This is an account of results in ChEMBL document CHEMBL1125377, “Phenothiazines as lipid peroxidation inhibitors and cytoprotective agents” (1992).

Values after ≈ are worked out from the molar mass of the structure shown.

The species entered for the first assay is Oryctolagus cuniculus. Kind of assay: In vitro inhibition of iron-dependent peroxidation of rabbit brain vesicular membrane lipids.
Conditions: not given
In kind it is functional. The method in brief: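 Rabbit brain homogenized 10% w/v in 25 mM Tris-HCl with 0.15 M KCl, pH 7.5, spun 10000g for 15 min. The supernatant was given the agent in DMSO and incubated with ADP (220 μM) and FeCl3 (2 μM) at 37 °C for 1 h; the control was not incubated. TBARS read at 532 nm as MDA against a standard curve. Reported as MIC, the minimum tested concentration giving ≥50% inhibition.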
Regarding `CN(C)CCOc1ccc2c(c1)Nc1ccccc1S2.CS(=O)(=O)O`, the MIC was determined as 0.26 µM. Compound `CN(C)CCOc1ccc2c(c1)Nc1ccccc1S2.Cl` yielded an MIC of 0.093 µM.

The same assay, now with this note: Oryctolagus cuniculus; read-out: MIC.
For `CN(C)CCCOc1ccc2c(c1)Nc1ccccc1S2`, the MIC amounted to 0.14 µM (≈ 0.0421 µg/mL). As to `CN(C)CCOc1ccc2c(c1C(=O)N(C)C)Nc1ccccc1S2`, the MIC amounted to 2.5 µM (≈ 0.894 µg/mL). On to `COc1ccc2c(c1C(=O)NCCN(C)C)Nc1ccccc1S2`, for which the MIC was 2.6 µM (≈ 0.893 µg/mL).

Take `NCCOc1ccc2c(c1)Nc1ccccc1S2`: the MIC came to 0.18 µM (≈ 0.0465 µg/mL). For the compound `CN(C)CCOc1ccc2c(c1)N(C)c1ccccc1S2`, the MIC worked out at 21 µM (≈ 6.31 µg/mL).

With `OCCN1CCN(CCOc2ccc3c(c2)Nc2ccccc2S3)CC1`, the MIC was 0.068 µM (≈ 0.0253 µg/mL). Consider `CN(C)CCOc1ccc2c(c1)Sc1ccccc1N2`, for which the MIC came out at 0.056 µM (≈ 0.016 µg/mL). With `OCCN1CCN(CCCc2ccc3c(c2)Nc2ccccc2S3)CC1`, the MIC turned out to be 0.17 µM (≈ 0.0628 µg/mL). With `CN(C)CCCOc1ccc2c(c1)Sc1ccccc1N2`, the MIC came to 0.089 µM (≈ 0.0267 µg/mL).

Turning to `CN(C)CCCN1c2ccccc2Sc2ccc(Cl)cc21` [CHLORPROMAZINE], the MIC stood at 10 µM (≈ 3.19 µg/mL). Regarding `c1ccc2c(c1)Nc1ccccc1S2` [PHENOTHIAZINE], the MIC came out at 0.15 µM (≈ 0.0299 µg/mL).
